Source: article PMC10962727 (PNAS Nexus, 2024)
Values belong to the molecule of their own block, whether it stands above or below them.

Key:
Pharmacokinetics in mice = assay type: in vivo; conditions: female, CD1, mouse, plasma, po, 20 mg/kg
In short: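 Female CD1 mice and male beagle dogs received test compound orally in 0.5% methylcellulose:0.5% Tween-80 or intravenously in saline, both at 5 mL/kg. After oral dosing, plasma concentrations were measured at 30 min, 1 h, 3 h, 8 h and 24 h.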

MST1 [1] = molecular target: T1, MST1 (Homo sapiens, UniProt Q13043); conditions: high-throughput MST1 inhibition screen ref 16, 17; cited from earlier work
T1 sequence (Q13043 1-487): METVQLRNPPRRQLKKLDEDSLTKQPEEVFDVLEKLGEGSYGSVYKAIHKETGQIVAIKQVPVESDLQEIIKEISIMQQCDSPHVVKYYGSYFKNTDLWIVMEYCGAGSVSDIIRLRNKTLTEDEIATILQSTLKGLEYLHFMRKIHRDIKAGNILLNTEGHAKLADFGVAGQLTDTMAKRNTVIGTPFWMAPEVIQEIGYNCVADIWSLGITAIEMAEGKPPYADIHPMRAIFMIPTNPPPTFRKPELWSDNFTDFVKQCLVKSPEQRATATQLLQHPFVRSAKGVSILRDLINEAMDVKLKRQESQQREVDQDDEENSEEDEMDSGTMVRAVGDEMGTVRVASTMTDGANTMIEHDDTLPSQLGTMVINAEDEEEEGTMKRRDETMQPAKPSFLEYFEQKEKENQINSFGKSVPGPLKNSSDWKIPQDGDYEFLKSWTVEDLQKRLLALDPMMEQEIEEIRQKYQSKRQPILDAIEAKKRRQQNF

MST1 [2] = molecular target: T1, MST1; experiment: MST1 inhibition; assay type: biochemical; conditions: vs neratinib
EGFR = EGFR (Homo sapiens, UniProt P00533); experiment: EGFR inhibition; assay type: biochemical
MST1/2 = conditions: cited from earlier work

EGFR, sequence (P00533 25-1210): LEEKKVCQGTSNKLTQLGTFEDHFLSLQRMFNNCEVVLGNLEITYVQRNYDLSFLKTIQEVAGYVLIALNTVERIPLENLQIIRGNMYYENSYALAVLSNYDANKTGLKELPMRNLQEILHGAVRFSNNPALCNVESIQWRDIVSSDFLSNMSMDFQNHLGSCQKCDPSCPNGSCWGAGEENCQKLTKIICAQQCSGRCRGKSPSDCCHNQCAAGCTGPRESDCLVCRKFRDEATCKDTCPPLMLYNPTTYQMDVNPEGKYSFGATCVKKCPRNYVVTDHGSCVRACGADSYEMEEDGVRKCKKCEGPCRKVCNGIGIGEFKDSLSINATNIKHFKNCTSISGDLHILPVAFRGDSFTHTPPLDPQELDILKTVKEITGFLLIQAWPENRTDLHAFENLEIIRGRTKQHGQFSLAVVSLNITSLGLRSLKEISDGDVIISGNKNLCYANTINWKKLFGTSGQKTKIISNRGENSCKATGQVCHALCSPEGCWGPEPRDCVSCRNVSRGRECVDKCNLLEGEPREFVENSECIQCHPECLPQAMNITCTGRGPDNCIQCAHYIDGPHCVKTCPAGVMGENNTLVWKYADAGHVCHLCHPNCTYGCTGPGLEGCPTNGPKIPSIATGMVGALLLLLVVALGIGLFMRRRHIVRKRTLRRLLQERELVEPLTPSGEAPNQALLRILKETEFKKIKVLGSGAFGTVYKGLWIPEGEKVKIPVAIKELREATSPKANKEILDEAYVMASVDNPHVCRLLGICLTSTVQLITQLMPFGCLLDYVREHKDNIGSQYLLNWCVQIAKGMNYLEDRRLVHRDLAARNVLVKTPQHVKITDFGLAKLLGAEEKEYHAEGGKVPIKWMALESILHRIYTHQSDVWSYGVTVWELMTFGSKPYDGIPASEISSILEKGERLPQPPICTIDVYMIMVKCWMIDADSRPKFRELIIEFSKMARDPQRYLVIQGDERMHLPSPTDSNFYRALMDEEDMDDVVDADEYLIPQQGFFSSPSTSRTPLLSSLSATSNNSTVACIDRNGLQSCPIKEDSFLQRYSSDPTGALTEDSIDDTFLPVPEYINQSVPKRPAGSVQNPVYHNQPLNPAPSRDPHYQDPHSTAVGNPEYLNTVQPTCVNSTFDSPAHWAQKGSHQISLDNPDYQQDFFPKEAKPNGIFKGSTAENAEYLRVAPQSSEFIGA

- AUC(0-t) (Pharmacokinetics in mice): 3120 ng·h/mL
- Cmax (Pharmacokinetics in mice): 342 ± 152 ng/mL
- MRT (Pharmacokinetics in mice): 5.4 ± 1.3 h
- Tmax (Pharmacokinetics in mice): 4 ± 3 h
Molecule: CCOc1cc2ncc(C#N)c(Nc3ccc(OCc4ccccn4)c(Cl)c3)c2cc1NC(=O)/C=C/CN(C)C [Neratinib]
- MST1 inhibitory activity (in words) (MST1 [1]): high MST1 inhibitory activity

Molecule: CCOc1cc2ncc(C#N)c(Nc3ccc(OCc4ccccn4)c(Cl)c3)c2cc1NC(=O)CCCN(C)C [mBNB885]
- MST1 activity (in words) (MST1 [2]): preserved MST1 activity
- fold reduction in potency toward EGFR / EGFR inhibition (EGFR; compared with preceding/parent compound): 5 fold
- IC50 (EGFR; read-out: EGFR IC50): 1.42 nM

Molecule: XMU-MP-1
- MST1/2 inhibition (in words) (MST1/2): selective MST1/2 inhibition
